How the values were obtained:
Dipeptidyl peptidase 1 [1] = biological target: T1, Dipeptidyl peptidase 1 (Homo sapiens, UniProt P53634); test: Inhibition of cellular cathepsin C (unknown origin)
In short: (§1)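 Values are means of two independent experiments, each run in duplicate.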

[2] = Aldehyde reactivity of the compound in 0.1M phosphate buffer assessed as compound remaining at pH 7.4 measured after 15 hrs in presence of propionaldehyde by HPLC-UV analysis; type: ADME; details: phosphate buffer with propionaldehyde, read-out: Stabilty
In short: (§2)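 Each compound was spiked in bulk into propionaldehyde dissolved in 0.1 M phosphate buffer, pH 7.4. Aliquots were taken at intervals and analysed by HPLC-UV to give percent parent remaining, with incubations lasting up to 15 h. Half-life was calculated from the disappearance of parent. Where no analyte remained at 15 h, only the 2 h data were used. Adduct identity was confirmed as molecular ion +40 amu. This was a single experiment (n = 1).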

Dipeptidyl peptidase 1 [3] = biological target: T1, Dipeptidyl peptidase 1; test: Inhibition of human cathepsin C; in short: as §1
[4] = Half life of the compound in 0.1M phosphate buffer at pH 7.4 by HPLC-UV analysis; type: physicochemical; in short: as §2
Dipeptidyl peptidase 1 [5] = biological target: T1, Dipeptidyl peptidase 1; test: Inhibition of human cathepsin C at 10 uM relative to control
Dipeptidyl peptidase 1 [6] = biological target: T1, Dipeptidyl peptidase 1; test: Inhibition of human cathepsin C at 1 uM relative to control
[7] = Aldehyde reactivity of the compound in 0.1M phosphate buffer assessed as compound remaining at pH 7.4 measured after 2 hrs in presence of propionaldehyde by HPLC-UV analysis; type: ADME; details: phosphate buffer with propionaldehyde, read-out: Stabilty; in short: as §2
[8] = Metabolic stability in rat liver microsomes assessed as compound remaining measured after 60 mins; type: ADME, Microsome; details: read-out: Stabilty
In short: (§3)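 The readout was percent of parent remaining after 60 min incubation with liver microsomal preparations. Values are the mean of three replicates ± SD.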

CYP2C9 [9] = biological target: T2, CYP2C9 (Homo sapiens, UniProt P11712); test: Inhibition of CYP2C9 (unknown origin) at 10 uM relative to control; type: ADME
CYP2C19 [10] = biological target: T3, CYP2C19 (Homo sapiens, UniProt P33261); test: Inhibition of CYP2C19 (unknown origin) at 1 uM relative to control; type: ADME
Homo sapiens [11] = species: Homo sapiens; test: Selectivity for human cathepsin C over cathepsin K (unknown origin)
CYP1A2 [12] = biological target: T4, CYP1A2 (Homo sapiens, UniProt P05177); test: Inhibition of CYP1A2 (unknown origin) at 10 uM relative to control; type: ADME
T4 sequence (P05177 whole entry): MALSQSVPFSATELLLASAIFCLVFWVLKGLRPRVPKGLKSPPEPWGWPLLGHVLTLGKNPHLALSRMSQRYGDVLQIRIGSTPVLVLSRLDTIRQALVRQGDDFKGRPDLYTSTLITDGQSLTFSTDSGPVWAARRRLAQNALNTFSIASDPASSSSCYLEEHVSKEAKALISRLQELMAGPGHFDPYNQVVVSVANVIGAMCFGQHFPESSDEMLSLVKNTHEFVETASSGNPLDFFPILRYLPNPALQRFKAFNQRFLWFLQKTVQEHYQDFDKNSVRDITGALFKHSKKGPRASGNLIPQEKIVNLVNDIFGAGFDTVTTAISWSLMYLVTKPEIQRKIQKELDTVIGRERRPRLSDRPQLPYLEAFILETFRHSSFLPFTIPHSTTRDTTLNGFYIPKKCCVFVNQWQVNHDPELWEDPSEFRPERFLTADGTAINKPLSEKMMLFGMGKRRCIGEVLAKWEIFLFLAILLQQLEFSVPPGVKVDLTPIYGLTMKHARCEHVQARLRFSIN

[13] = Metabolic stability in mouse liver microsomes assessed as compound remaining measured after 60 mins; type: ADME, Microsome; details: read-out: Stabilty; in short: as §3
Homo sapiens [14] = species: Homo sapiens; test: Selectivity for human cathepsin C over cathepsin B (unknown origin)
[15] = Stability of the compound in mouse plasma; type: ADME, cell-free
CYP2C8 [16] = biological target: T5, CYP2C8 (Homo sapiens, UniProt P10632); test: Inhibition of CYP2C8 (unknown origin) at 10 uM relative to control; type: ADME
T5 sequence (P10632 whole entry): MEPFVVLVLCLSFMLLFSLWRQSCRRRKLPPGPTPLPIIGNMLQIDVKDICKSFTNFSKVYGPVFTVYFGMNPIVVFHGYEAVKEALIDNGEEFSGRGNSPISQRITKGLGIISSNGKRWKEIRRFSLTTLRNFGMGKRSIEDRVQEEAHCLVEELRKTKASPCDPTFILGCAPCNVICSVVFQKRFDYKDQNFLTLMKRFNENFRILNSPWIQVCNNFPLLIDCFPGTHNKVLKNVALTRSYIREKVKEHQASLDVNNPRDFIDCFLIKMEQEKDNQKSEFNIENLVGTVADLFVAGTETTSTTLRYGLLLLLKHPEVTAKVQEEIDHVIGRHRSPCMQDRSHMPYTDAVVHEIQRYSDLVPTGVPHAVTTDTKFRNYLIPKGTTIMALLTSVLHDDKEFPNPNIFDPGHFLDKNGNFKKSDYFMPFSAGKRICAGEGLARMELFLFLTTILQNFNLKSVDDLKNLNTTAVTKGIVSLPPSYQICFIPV

CYP3A4 [17] = biological target: T6, CYP3A4 (Homo sapiens, UniProt P08684); test: Inhibition of CYP3A4 (unknown origin) at 10 uM relative to control; type: ADME
CYP3A4 [18] = biological target: T6, CYP3A4; test: Inhibition of CYP3A4 (unknown origin) at 1 uM relative to control; type: ADME
[19] = Metabolic stability in human liver microsomes assessed as compound remaining measured after 60 mins; type: ADME, Microsome; details: read-out: Stabilty; in short: as §3
CYP2C9 [20] = biological target: T2, CYP2C9; test: Inhibition of CYP2C9 (unknown origin) at 1 uM relative to control; type: ADME
CYP2D6 [21] = biological target: T7, CYP2D6 (Homo sapiens, UniProt P10635); test: Inhibition of CYP2D6 (unknown origin) at 1 uM relative to control; type: ADME
CYP2D6 [22] = biological target: T7, CYP2D6; test: Inhibition of CYP2D6 (unknown origin) at 10 uM relative to control; type: ADME
Homo sapiens [23] = species: Homo sapiens; test: Selectivity for human cathepsin C over cathepsin L (unknown origin)
[24] = Stability of the compound in rat plasma; type: ADME, cell-free
CYP1A2 [25] = biological target: T4, CYP1A2; test: Inhibition of CYP1A2 (unknown origin) at 1 uM relative to control; type: ADME
[26] = Stability of the compound in human plasma; type: ADME, cell-free
CYP2C8 [27] = biological target: T5, CYP2C8; test: Inhibition of CYP2C8 (unknown origin) at 1 uM relative to control; type: ADME
CYP2C19 [28] = biological target: T3, CYP2C19; test: Inhibition of CYP2C19 (unknown origin) at 10 uM relative to control; type: ADME
Homo sapiens [29] = species: Homo sapiens; test: Selectivity for human cathepsin C over cathepsin S (unknown origin)
[30] = Aldehyde reactivity of the compound in 0.1M phosphate buffer assessed as compound remaining at pH 7.4 measured after 1 hr in presence of propionaldehyde by HPLC-UV analysis; type: ADME; details: phosphate buffer with propionaldehyde, read-out: Stabilty; in short: as §2

T1 sequence (P53634 25-134 limits assumed): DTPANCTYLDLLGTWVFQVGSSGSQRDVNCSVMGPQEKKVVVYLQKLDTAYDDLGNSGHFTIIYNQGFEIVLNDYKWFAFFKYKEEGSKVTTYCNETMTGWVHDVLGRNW
T1 sequence (P53634 231-394 limits assumed): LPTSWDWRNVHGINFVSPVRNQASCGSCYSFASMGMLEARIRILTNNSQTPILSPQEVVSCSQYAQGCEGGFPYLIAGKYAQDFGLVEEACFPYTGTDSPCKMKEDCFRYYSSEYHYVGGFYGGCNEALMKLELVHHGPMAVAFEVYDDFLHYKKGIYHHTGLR
T1 sequence (P53634 395-463 limits assumed): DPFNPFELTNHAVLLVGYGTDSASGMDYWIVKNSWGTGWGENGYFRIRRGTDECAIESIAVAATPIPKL
T7 sequence (P10635 whole entry): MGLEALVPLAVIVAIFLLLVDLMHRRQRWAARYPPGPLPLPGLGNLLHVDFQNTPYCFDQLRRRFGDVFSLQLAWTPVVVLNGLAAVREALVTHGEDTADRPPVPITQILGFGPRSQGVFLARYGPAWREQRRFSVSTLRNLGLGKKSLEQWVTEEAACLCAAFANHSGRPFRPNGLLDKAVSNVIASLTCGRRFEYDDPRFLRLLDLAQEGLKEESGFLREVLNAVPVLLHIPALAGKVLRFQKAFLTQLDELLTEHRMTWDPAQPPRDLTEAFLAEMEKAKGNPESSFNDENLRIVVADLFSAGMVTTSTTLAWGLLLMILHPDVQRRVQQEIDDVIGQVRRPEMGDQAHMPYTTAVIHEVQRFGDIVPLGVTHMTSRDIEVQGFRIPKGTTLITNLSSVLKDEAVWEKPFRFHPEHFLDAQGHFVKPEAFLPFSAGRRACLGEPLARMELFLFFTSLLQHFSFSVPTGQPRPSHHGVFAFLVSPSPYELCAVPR
T6 sequence (P08684 whole entry): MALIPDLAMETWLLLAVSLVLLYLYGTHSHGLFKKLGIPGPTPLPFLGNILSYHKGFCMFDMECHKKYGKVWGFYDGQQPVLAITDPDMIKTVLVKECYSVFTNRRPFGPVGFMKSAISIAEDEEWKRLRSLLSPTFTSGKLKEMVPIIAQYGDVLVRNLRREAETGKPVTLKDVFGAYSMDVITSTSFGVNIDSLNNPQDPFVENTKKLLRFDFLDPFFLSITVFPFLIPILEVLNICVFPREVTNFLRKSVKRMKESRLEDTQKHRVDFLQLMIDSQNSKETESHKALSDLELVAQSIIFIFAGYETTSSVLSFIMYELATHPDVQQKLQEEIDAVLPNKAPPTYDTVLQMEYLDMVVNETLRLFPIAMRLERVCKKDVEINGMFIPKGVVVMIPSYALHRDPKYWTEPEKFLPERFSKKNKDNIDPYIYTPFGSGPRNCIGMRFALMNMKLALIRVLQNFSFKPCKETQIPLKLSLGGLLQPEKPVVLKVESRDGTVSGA
T2 sequence (P11712 whole entry): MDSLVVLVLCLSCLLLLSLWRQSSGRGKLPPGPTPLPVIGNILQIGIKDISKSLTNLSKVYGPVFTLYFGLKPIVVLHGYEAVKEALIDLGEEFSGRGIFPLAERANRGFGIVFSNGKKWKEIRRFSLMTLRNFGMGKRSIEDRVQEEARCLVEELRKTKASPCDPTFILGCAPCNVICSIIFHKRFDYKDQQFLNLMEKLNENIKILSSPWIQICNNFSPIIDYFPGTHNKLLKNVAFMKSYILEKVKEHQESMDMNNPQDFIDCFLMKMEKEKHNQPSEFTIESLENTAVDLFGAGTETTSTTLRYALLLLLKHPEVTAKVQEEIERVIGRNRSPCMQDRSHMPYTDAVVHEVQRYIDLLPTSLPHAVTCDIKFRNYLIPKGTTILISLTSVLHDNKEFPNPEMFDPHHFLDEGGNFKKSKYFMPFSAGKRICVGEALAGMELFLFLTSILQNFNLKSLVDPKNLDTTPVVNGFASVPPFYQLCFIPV
T3 sequence (P33261 whole entry): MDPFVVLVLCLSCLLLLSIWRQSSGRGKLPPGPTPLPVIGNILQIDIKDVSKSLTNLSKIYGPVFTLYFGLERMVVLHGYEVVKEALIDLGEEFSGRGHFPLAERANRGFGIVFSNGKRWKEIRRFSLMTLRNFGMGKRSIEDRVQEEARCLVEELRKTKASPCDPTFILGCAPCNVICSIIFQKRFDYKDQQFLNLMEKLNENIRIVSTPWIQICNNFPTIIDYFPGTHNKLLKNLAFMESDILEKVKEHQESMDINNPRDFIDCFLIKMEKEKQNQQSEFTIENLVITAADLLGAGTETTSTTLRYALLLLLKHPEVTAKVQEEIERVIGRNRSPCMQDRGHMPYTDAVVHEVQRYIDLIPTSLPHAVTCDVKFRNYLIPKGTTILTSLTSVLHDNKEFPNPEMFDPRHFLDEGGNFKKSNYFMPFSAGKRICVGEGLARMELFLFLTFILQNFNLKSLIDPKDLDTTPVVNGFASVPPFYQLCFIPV

SMILES: N#Cc1ccc(-c2ccc(C[C@@H](C#N)NC(=O)[C@@H]3CC4(CCCC4)CN3)cc2)cc1
- IC50 (Dipeptidyl peptidase 1 [1]): 69 nM
- remaining at 15 h [2]: 0%
- IC50 (Dipeptidyl peptidase 1 [3]): 10.2 nM
- half-life [4]: 33.6 min
- inhibition (Dipeptidyl peptidase 1 [5]): 99.7%
- inhibition (Dipeptidyl peptidase 1 [6]): 99%

SMILES: N#Cc1ccc(-c2ccc(C[C@@H](C#N)NC(=O)[C@@H]3CC4(CCCCC4)CN3)cc2)cc1
- IC50 (Dipeptidyl peptidase 1 [3]): 228 nM
- inhibition (Dipeptidyl peptidase 1 [5]): 99.3%
- inhibition (Dipeptidyl peptidase 1 [6]): 84.3%

SMILES: N#Cc1ccc(-c2ccc(C[C@@H](C#N)NC(=O)[C@@H]3C[C@H]4CCC[C@H]4N3)cc2)cc1
- IC50 (Dipeptidyl peptidase 1 [1]): 79.1 nM
- remaining at 15 h [2]: 7%
- IC50 (Dipeptidyl peptidase 1 [3]): 77.7 nM
- half-life [4]: 318 min
- inhibition (Dipeptidyl peptidase 1 [5]): 98.2%
- inhibition (Dipeptidyl peptidase 1 [6]): 85.6%

SMILES: N#Cc1ccc(-c2ccc(C[C@@H](C#N)NC(=O)[C@@H]3COCCN3)cc2)cc1
- IC50 (Dipeptidyl peptidase 1 [1]): 9720 nM
- remaining at 15 h [2]: 48%
- IC50 (Dipeptidyl peptidase 1 [3]): 308 nM
- half-life [4]: 945 min
- inhibition (Dipeptidyl peptidase 1 [5]): 96.3%
- inhibition (Dipeptidyl peptidase 1 [6]): 75.5%

SMILES: N#Cc1ccc(-c2ccc(C[C@@H](C#N)NC(=O)[C@@H]3CC4(CC4)CN3)cc2)cc1
- IC50 (Dipeptidyl peptidase 1 [3]): 77.6 nM
- inhibition (Dipeptidyl peptidase 1 [5]): 99.5%
- inhibition (Dipeptidyl peptidase 1 [6]): 92.4%

SMILES: N#Cc1ccc(-c2ccc(C[C@@H](C#N)NC(=O)[C@H]3CN4CCC[C@@H]4CN3)cc2)cc1
- inhibition (Dipeptidyl peptidase 1 [5]): 1.11%
- inhibition (Dipeptidyl peptidase 1 [6]): 1.11%

SMILES: N#Cc1ccc(-c2ccc(C[C@@H](C#N)NC(=O)[C@@H]3CCCN3)cc2)cc1
- IC50 (Dipeptidyl peptidase 1 [3]): 91.5 nM
- remaining at 2 h [7]: 8.5%
- half-life [4]: 33.6 min
- inhibition (Dipeptidyl peptidase 1 [5]): 99.1%
- inhibition (Dipeptidyl peptidase 1 [6]): 91.5%

SMILES: N#Cc1ccc(-c2ccc(C[C@@H](C#N)NC(=O)[C@@H]3C[C@@H]4C[C@@H]4N3)cc2)cc1
- IC50 (Dipeptidyl peptidase 1 [3]): 223 nM
- inhibition (Dipeptidyl peptidase 1 [5]): 97.9%
- inhibition (Dipeptidyl peptidase 1 [6]): 83.9%

SMILES: N#Cc1ccc(-c2ccc(C[C@@H](C#N)NC(=O)[C@@H]3CN4CCC[C@@H]4CN3)cc2)cc1
- inhibition (Dipeptidyl peptidase 1 [5]): 22.8%
- inhibition (Dipeptidyl peptidase 1 [6]): 4.63%

SMILES: N#Cc1ccc(-c2ccc(C[C@@H](C#N)NC(=O)[C@@H]3C[C@H]4CCC[C@@H]4N3)cc2)cc1
- remaining at 15 h [2]: 100%
- inhibition (Dipeptidyl peptidase 1 [5]): 50.1%
- inhibition (Dipeptidyl peptidase 1 [6]): 6.55%

SMILES: N#Cc1ccc(-c2ccc(C[C@@H](C#N)NC(=O)[C@@H]3C[C@@H]4CCC[C@@H]4N3)cc2)cc1
- remaining at 1 h [8]: 3%
- inhibition at 10 µM (CYP2C9 [9]): 32.4%
- inhibition at 1 µM (CYP2C19 [10]): 17.1%
- Selectivity ratio (Homo sapiens [11]): 93
- inhibition at 10 µM (CYP1A2 [12]): 43.7%
- remaining at 1 h [13]: 6%
- IC50 (Dipeptidyl peptidase 1 [1]): 699 nM
- remaining at 15 h [2]: 97%
- Selectivity ratio (Homo sapiens [14]): 2260
- Stabilty [15]: Stable
- inhibition at 10 µM (CYP2C8 [16]): 40.1%
- IC50 (Dipeptidyl peptidase 1 [3]): 9.27 nM
- inhibition at 10 µM (CYP3A4 [17]): 33.8%
- inhibition at 1 µM (CYP3A4 [18]): 2.2%
- half-life [4]: > 900 min
- remaining at 1 h [19]: 1%
- inhibition at 1 µM (CYP2C9 [20]): 12%
- inhibition at 1 µM (CYP2D6 [21]): 69.7%
- inhibition at 10 µM (CYP2D6 [22]): 88.3%
- Selectivity ratio (Homo sapiens [23]): 10800
- Stabilty [24]: Stable
- inhibition at 1 µM (CYP1A2 [25]): 15.2%
- Stabilty [26]: Stable
- inhibition at 1 µM (CYP2C8 [27]): 11.8%
- inhibition at 10 µM (CYP2C19 [28]): 38.4%
- inhibition (Dipeptidyl peptidase 1 [5]): 100%
- inhibition (Dipeptidyl peptidase 1 [6]): 99.2%
- Selectivity ratio (Homo sapiens [29]): 4400

SMILES: Cn1c(=O)oc2ccc(-c3ccc(C[C@@H](C#N)NC(=O)[C@@H]4CNCCCO4)cc3)cc21 [BRENSOCATIB]
- remaining at 15 h [2]: 95%
- half-life [4]: > 900 min

SMILES: N#Cc1ccc(-c2ccc(C[C@@H](C#N)NC(=O)[C@@H](N)C34CC5CC(CC(O)(C5)C3)C4)cc2)cc1
- inhibition (Dipeptidyl peptidase 1 [5]): 2.19%
- inhibition (Dipeptidyl peptidase 1 [6]): 3.29%

SMILES: N#Cc1ccc(-c2ccc(C[C@@H](C#N)NC(=O)[C@@H]3CC4CCCC[C@@H]4N3)cc2)cc1 (single isomer, unassigned)
- IC50 (Dipeptidyl peptidase 1 [1]): 1720 nM
- IC50 (Dipeptidyl peptidase 1 [3]): 154 nM
- inhibition (Dipeptidyl peptidase 1 [5]): 99%
- inhibition (Dipeptidyl peptidase 1 [6]): 88.7%

SMILES: N#Cc1ccc(-c2ccc(C[C@@H](C#N)NC(=O)C3(N)CCOCC3)cc2)cc1
- half-life [4]: 21.6 min
- remaining at 1 h [30]: 15%
- inhibition (Dipeptidyl peptidase 1 [5]): 99.9%
- inhibition (Dipeptidyl peptidase 1 [6]): 99.2%

SMILES: N#Cc1ccc(-c2ccc(C[C@@H](C#N)NC(=O)[C@H]3CN4CCC[C@H]4CN3)cc2)cc1
- IC50 (Dipeptidyl peptidase 1 [3]): 394 nM
- inhibition (Dipeptidyl peptidase 1 [5]): 95%
- inhibition (Dipeptidyl peptidase 1 [6]): 68.3%

SMILES: N#Cc1ccc(-c2ccc(C[C@@H](C#N)NC(=O)[C@H]3COCCN3)cc2)cc1
- inhibition (Dipeptidyl peptidase 1 [5]): 14.2%
- inhibition (Dipeptidyl peptidase 1 [6]): 2.2%

SMILES: N#Cc1ccc(-c2ccc(C[C@@H](C#N)NC(=O)[C@@H]3CC4(CCC4)CN3)cc2)cc1
- IC50 (Dipeptidyl peptidase 1 [1]): 150 nM
- IC50 (Dipeptidyl peptidase 1 [3]): 27.8 nM
- inhibition (Dipeptidyl peptidase 1 [5]): 98.2%
- inhibition (Dipeptidyl peptidase 1 [6]): 97.2%

SMILES: N#Cc1ccc(-c2ccc(C[C@@H](C#N)NC(=O)[C@@H]3CN4CCC[C@H]4CN3)cc2)cc1
- inhibition (Dipeptidyl peptidase 1 [5]): 0%
- inhibition (Dipeptidyl peptidase 1 [6]): 1.2%

— ChEMBL document CHEMBL4811305, “Development of potent and selective Cathepsin C inhibitors free of aortic binding liability by application of a conformational restriction strategy” (Bioorg Med Chem Lett, 2021)
